Measurements from publication PMC9179932 (Nature chemical biology, 2022).
pIC50: −log10 of the molar value. Where two headings read alike, the source gives them in different places. Peptide text beside a SMILES is read from it.

Columns and labels:
MV4;11 cells [1] = test: MV4; format: cell-based, human; conditions: for LDH release and GSDMD cleavage / effect on CQ31-induced cell death: WT MV4;11; for LDH release and GSDMD cleavage: XP-OMes 1 mM, VbP 2 μM, 14 h; for PI uptake, GSDMD cleavage and LDH release in knockout cells: CASP1−/− and CARD8−/− MV4;11; for LDH release and GSDMD cleavage in PEPD−/− vs control cells: PEPD−/− MV4;11, 1 mM; for LDH release and GSDMD cleavage in PEPD−/− vs control cells / effect on CQ31-induced cell death / effect on VP-OMe- and IP-OMe-induced LDH release and GSDMD cleavage: 6 h; for effect on CQ31-induced cell death: CQ31 10 μM; for effect on CQ31-induced cell death / effect on VP-OMe- and IP-OMe-induced LDH release and GSDMD cleavage: bortezomib 1 μM, VX-765 50 μM; for effect on VP-OMe- and IP-OMe-induced LDH release and GSDMD cleavage: pretreatment
In short: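 MV4;11 cells (WT or knockouts) are plated at 5×10^5 per well. Treatments: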

RAW264.7 cells = test: Pyroptosis in RAW264.7 macrophages; format: cell-based, mouse; conditions: 24 h; for pyroptosis at fivefold higher concentration: 5 mM, CTF and CTG
resting primary T cells = test: Pyroptosis in resting primary T cells; format: cell-based, human; conditions: for GSDMD cleavage in resting T cells: 1 mM, 18 h
In short: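 Primary resting human CD3+ T cells (>90% purity) are thawed in RPMI/10% FBS and cultured with IL-2 30 U ml−1. Cells are treated with 1 mM for 18 h or 10 μM for 24 h. Analysis is by immunoblot for pyroptotic and apoptotic markers, with CTG viability after 24 h. Results are representative of two independent experiments.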

THP-1 cells = test: THP-1 LDH release and GSDMD cleavage immunoblot; format: cell-based, human; conditions: for additional pyroptosis in DPP8/9−/− THP-1 cells: LDH release, GSDMD cleavage, CTG and CTF; for LDH release and GSDMD cleavage: WT THP-1, XP-OMes 1 mM, VbP 2 μM, 24 h; for PI uptake, GSDMD cleavage and LDH release in knockout cells: CASP1−/− and CARD8−/− THP-1
J774.1 macrophages = test: Pyroptosis in J774.1 macrophages; format: cell-based, mouse; conditions: VbP 2 μM, 24 h
In short: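 J774.1 cells are grown in RPMI/10% FBS, plated at 5×10^5 per well and treated 24 h (VbP 2 μM). Supernatant LDH is measured relative to Triton X-100 lysis (n = 3). For the dose series, 2,000 cells per well in 384-well plates get compound by pintool. CTF fluorescence is read after 30 min, then CTG luminescence after 2 min shaking and 10 min at 25 °C (n = 6).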

N/TERT-1 keratinocytes = test: NLRP1 inflammasome activation in N/TERT-1 keratinocytes; format: cell-based, human; conditions: XP-OMes 1 mM, VbP 10 μM, CQ31 10 μM, 16 h
In short: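 N/TERT-1 immortalised keratinocytes seeded at 1×10^5 cells per well in 12-well plates, grown to 70% confluence, then treated with test compound for 16 h. Supernatants assayed for LDH activity with a commercial cytotoxicity kit; inflammasome readouts such as IL-18 processing assessed by immunoblotting.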

human NLRP1 inflammasome = test: Reconstituted human NLRP1 inflammasome in HEK 293T cells; format: cell-based; conditions: XP-OMes 1 mM, VbP 10 μM, CQ31 10 μM, 24 h
In short: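 For ASC specks, HEK 293T cells (2.5×10^5 per well) are transfected with 10 ng FLAG-NLRP1, 5 ng V5-GFP-ASC and 985 ng RFP plasmid and allowed 24 h expression. They are treated 24 h, Hoechst-stained, and the % of cells with specks is scored by microscopy. For GSDMD cleavage, HEK 293T cells stably expressing CASP1/GSDMD get 0.02 μg NLRP1 and 0.01 μg ASC (2.0 μg total DNA), are treated 16–20 h later for 24 h, and are immunoblotted.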

MV4;11 cells [2] = test: MV4; format: cell-based; conditions: 1 mM; for lytic cell death / cytotoxicity in MV4;11 cells: PI uptake, CTG, CTF; for pyroptosis in PEPD−/− knockout cells / activity in control cells: 14 h
recombinant DPP9 = recombinant DPP9 (Homo sapiens, UniProt Q86TI2); test: AP-AMC-based DPP9 substrate assay; format: biochemical; conditions: for effect of esterification on DPP9 inhibition: methyl ester vs free dipeptide
In short: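 Recombinant DPP9 (1 nM) is dispensed into 384-well plates and test compound is added by pintool over a concentration series. Reaction starts with 25 μM AP-AMC. Cleavage is read as rising fluorescence (ex/em 380/460 nm) at 25 °C for 30 min.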

[3] = tested on: VbP-sensitive cell lines, including THP-1 cells; test: Viability of VbP-sensitive AML cancer cell lines; format: cell-based, human; conditions: 24 h, CTG
In short: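 Cell lines grown in RPMI/10% FBS are seeded at 2,000 cells per well in 384-well plates (25 μl). Test compound is pinned in at multiple concentrations and incubated 24 h at 37 °C, 5% CO2. CellTiter-Glo is added, plates are shaken 2 min and held 10 min at 25 °C, and luminescence is read.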

NLRP1–DPP9 interaction = NLRP1–DPP9 interaction (Homo sapiens, UniProt Q86TI2); test: DPP9 displacement from FLAG-NLRP1 on anti-FLAG beads; format: binding; conditions: VbP 10 μM; VP dipeptide 0.5, 5 mM; CQ31, CQ04 10 μM
Chain of NLRP1–DPP9 interaction (Q86TI2 whole entry): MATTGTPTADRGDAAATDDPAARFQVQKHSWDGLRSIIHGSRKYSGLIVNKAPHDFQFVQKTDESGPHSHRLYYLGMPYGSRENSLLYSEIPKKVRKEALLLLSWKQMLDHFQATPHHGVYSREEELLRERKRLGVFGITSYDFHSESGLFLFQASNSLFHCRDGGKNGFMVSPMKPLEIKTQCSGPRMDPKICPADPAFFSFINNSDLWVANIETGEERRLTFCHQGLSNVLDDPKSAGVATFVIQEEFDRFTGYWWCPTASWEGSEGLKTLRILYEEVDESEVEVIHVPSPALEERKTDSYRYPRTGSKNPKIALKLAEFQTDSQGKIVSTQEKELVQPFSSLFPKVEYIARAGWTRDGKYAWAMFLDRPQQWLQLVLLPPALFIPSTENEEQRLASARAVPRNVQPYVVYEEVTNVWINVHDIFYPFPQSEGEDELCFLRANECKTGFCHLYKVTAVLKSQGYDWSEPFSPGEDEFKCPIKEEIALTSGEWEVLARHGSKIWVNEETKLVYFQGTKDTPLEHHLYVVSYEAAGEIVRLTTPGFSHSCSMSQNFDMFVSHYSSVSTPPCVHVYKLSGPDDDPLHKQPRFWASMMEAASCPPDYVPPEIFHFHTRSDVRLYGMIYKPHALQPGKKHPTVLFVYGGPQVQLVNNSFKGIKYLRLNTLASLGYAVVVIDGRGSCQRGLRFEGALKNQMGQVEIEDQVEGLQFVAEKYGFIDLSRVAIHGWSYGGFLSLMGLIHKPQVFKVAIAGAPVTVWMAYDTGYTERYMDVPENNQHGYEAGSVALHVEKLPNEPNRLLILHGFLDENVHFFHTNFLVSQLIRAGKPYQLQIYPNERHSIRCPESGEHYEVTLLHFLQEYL

Chain of recombinant DPP9 (Q86TI2 whole entry, species assumed): as the sequence (Q86TI2 whole entry) above

## CC(C)[C@H](N)C(=O)N1CCC[C@H]1B(O)O [VbP, Val-boroPro, reference compound]
MV4;11 cells [1]
  LDH release and GSDMD cleavage: induced the release of intracellular lactate dehydrogenase (LDH) and GSDMD cleavage
RAW264.7 cells; VbP 2 μM
  activation of mNLRP1B1 (LDH release, GSDMD cleavage): activated mouse NLRP1B allele 1
Resting primary T cells; 10 μM, 24 h
  pyroptosis in resting primary T cells: induced pyroptosis
THP-1 cells
  additional pyroptosis in DPP8/9−/− THP-1 cells: did not induce any additional pyroptosis
  LDH release and GSDMD cleavage: induced the release of intracellular lactate dehydrogenase (LDH) and GSDMD cleavage
J774.1 macrophages
  activation of mNLRP1B1 (LDH release): activated mouse NLRP1B allele 1
N/TERT-1 keratinocytes
  NLRP1 inflammasome activation (LDH release, IL-18 cleavage and release): induced LDH release as well as IL-18 cleavage and release
Human NLRP1 inflammasome
  ASC speck formation: triggered the formation of ASC specks

## COC(=O)[C@@H]1CCCN1C(=O)[C@@H](N)C(C)C [VP-OMe] (H-Val-Pro-OMe)
MV4;11 cells [1]
  PI uptake, GSDMD cleavage and LDH release in knockout cells: lack of PI uptake, GSDMD cleavage and LDH release
  LDH release and GSDMD cleavage in PEPD−/− vs control cells: induced more LDH release and GSDMD cleavage
  LDH release and GSDMD cleavage: induced the release of intracellular lactate dehydrogenase (LDH) and GSDMD cleavage
MV4;11 cells [2]
  lytic cell death / cytotoxicity in MV4;11 cells: cytotoxic
RAW264.7 cells
  pyroptosis at fivefold higher concentration: failed to trigger pyroptosis
Resting primary T cells
  GSDMD cleavage in resting T cells: induced GSDMD cleavage
THP-1 cells
  PI uptake, GSDMD cleavage and LDH release in knockout cells: lack of PI uptake, GSDMD cleavage and LDH release
  additional pyroptosis in DPP8/9−/− THP-1 cells: did not induce any additional pyroptosis
  LDH release and GSDMD cleavage: induced the release of intracellular lactate dehydrogenase (LDH) and GSDMD cleavage
Recombinant DPP9
  effect of esterification on DPP9 inhibition: did not impact DPP9 inhibition
N/TERT-1 keratinocytes
  NLRP1 inflammasome activation (LDH release, IL-18 cleavage and release): did not induce NLRP1 inflammasome activation
[3]
  concentration inducing cell death: < 5 mM

## COC(=O)[C@@H]1CCCN1C(=O)[C@@H](N)CC(C)C [LP-OMe] (H-Leu-Pro-OMe)
MV4;11 cells [2]
  pyroptosis in PEPD−/− knockout cells: induced pyroptosis
  activity in control cells: inactive in control cells

## CC(C)[C@H](N)C(=O)N1CCC[C@H]1C(=O)O [Val-Pro, reference compound] (H-Val-Pro-OH)
NLRP1–DPP9 interaction
  disruption of NLRP1–DPP9 interaction (DPP9 elution): had no impact on the NLRP1 ternary complex
MV4;11 cells [2]
  lytic cell death / cytotoxicity in MV4;11 cells: did not induce lytic cell death
Recombinant DPP9; read-out: IC50, DPP9 inhibition, Ala-Pro-aminomethylcoumarin (AP-AMC) substrate
  pIC50: 4.82 to 5.00

## CC(C)C[C@H](NC(=O)[C@H](Cc1ccccc1)NC(=O)c1cnccn1)B(O)O [bortezomib, reference compound]
MV4;11 cells [1]
  apoptosis (PARP cleavage): caused considerable apoptosis
  effect on CQ31-induced cell death: blocked CQ31-induced cell death
  effect on VP-OMe- and IP-OMe-induced LDH release and GSDMD cleavage: completely blocked

## COC(=O)[C@@H]1CCCN1C(=O)[C@@H]1CCCN1 [PP-OMe] (H-Pro-Pro-OMe)
MV4;11 cells [2]
  pyroptosis in PEPD−/− knockout cells: induced pyroptosis
  activity in control cells: inactive in control cells

## CC[C@H](C)[C@H](N)C(=O)N1CCC[C@H]1C(=O)OC [IP-OMe] (H-Ile-Pro-OMe)
MV4;11 cells [1]
  PI uptake, GSDMD cleavage and LDH release in knockout cells: lack of PI uptake, GSDMD cleavage and LDH release
  LDH release and GSDMD cleavage in PEPD−/− vs control cells: induced more LDH release and GSDMD cleavage
  LDH release and GSDMD cleavage: induced the release of intracellular lactate dehydrogenase (LDH) and GSDMD cleavage
MV4;11 cells [2]
  lytic cell death / cytotoxicity in MV4;11 cells: cytotoxic
RAW264.7 cells
  pyroptosis at fivefold higher concentration: failed to trigger pyroptosis
Resting primary T cells
  GSDMD cleavage in resting T cells: induced GSDMD cleavage
THP-1 cells
  PI uptake, GSDMD cleavage and LDH release in knockout cells: lack of PI uptake, GSDMD cleavage and LDH release
  additional pyroptosis in DPP8/9−/− THP-1 cells: did not induce any additional pyroptosis
  LDH release and GSDMD cleavage: induced the release of intracellular lactate dehydrogenase (LDH) and GSDMD cleavage
Recombinant DPP9
  effect of esterification on DPP9 inhibition: did not impact DPP9 inhibition
N/TERT-1 keratinocytes
  NLRP1 inflammasome activation (LDH release, IL-18 cleavage and release): did not induce NLRP1 inflammasome activation

## CCC(C)C(N)C(=O)N1CCCC1C(=O)O (stereo not drawn) [Ile-Pro, reference compound] (H-Ile-Pro-OH; configuration not given here)
MV4;11 cells [2]
  lytic cell death / cytotoxicity in MV4;11 cells: did not induce lytic cell death
Recombinant DPP9
  pIC50: 4.82 to 5.00

## CCO[C@@H]1OC(=O)C[C@@H]1NC(=O)[C@@H]1CCCN1C(=O)[C@@H](NC(=O)c1ccc(N)c(Cl)c1)C(C)(C)C [VX-765, reference compound]
MV4;11 cells [1]
  effect on CQ31-induced cell death: blocked CQ31-induced cell death
  effect on VP-OMe- and IP-OMe-induced LDH release and GSDMD cleavage: completely blocked

## COC(=O)[C@@H]1CCCN1C(=O)[C@@H](N)CCSC [MP-OMe] (H-Met-Pro-OMe)
MV4;11 cells [2]
  pyroptosis in PEPD−/− knockout cells: induced pyroptosis
  activity in control cells: inactive in control cells
